Data set [1] is described as follows: Ratio of drug level in anesthetized C57BL/6J mouse brain to plasma at 5 mg/kg, ip administered as single dose measured upto 240 mins by LC-MS/MS analysis. Particulars: read-out: BPR. The class given is ADME, organism-based. The method, boiled down: (§1)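 Male and female mice (C57BL/6J or C57BL/6J x 129 F1), postnatal days 21-28, single i.p. injection at 10 mL/kg in vegetable oil or ethanol–Tween 80–saline (1:1:18). Blood taken by cardiac puncture under isoflurane at time points 15–240 min. Plasma and PBS brain homogenate extracted with ice-cold acetonitrile, diazepam internal standard, quantified by LC-MS/MS. Mean concentrations per time point (n = 3-5); noncompartmental analysis.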

A short description of data set [2]: Tmax in anesthetized C57BL/6J mouse brain at 5 mg/kg, ip administered as single dose measured upto 240 mins by LC-MS/MS analysis. In kind it is ADME, organism-based. The method, boiled down:
as §1

Data set [3] can be described thus: Drug metabolism in brain of anesthetized C57BL/6J mouse assessed as decrease in decarboxylation of parent compound at 5 mg/kg, ip by LC-MS/MS analysis. In kind it is ADME, organism-based. The settings on record: in vivo. An outline of the steps: (§2)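 Mice aged 21-28 days postnatal received one i.p. dose (10 mL/kg), and plasma and brain were sampled at 15–240 min. Decarboxylated neutral cannabinoids were measured by LC-MS/MS against known standards, alongside the parent acid.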

The nature of data set [4]: Half life in anesthetized C57BL/6J mouse brain at 5 mg/kg, ip administered as single dose measured upto 240 mins by LC-MS/MS analysis. The class given is ADME, organism-based. The method, boiled down: as §1
Data set [5] is described as follows: Drug metabolism in plasma of anesthetized C57BL/6J mouse assessed as decrease in decarboxylation of parent compound at 5 mg/kg, ip by LC-MS/MS analysis. In kind it is ADME, organism-based. Particulars: in vivo. The method, boiled down: as §2
Data set [6] can be described thus: AUC in anesthetized C57BL/6J mouse plasma at 5 mg/kg, ip administered as single dose measured upto 240 mins by LC-MS/MS analysis. In kind it is ADME, organism-based. More on the design: dose 5 mg/kg, time < 4 hr, route intraperitoneal. The method, boiled down:
as §1

Data set [7] in a line: Half life in anesthetized C57BL/6J mouse plasma at 5 mg/kg, ip administered as single dose measured upto 240 mins by LC-MS/MS analysis. In kind it is ADME, organism-based. An outline of the steps:
as §1

The nature of data set [8]: Partition coefficient, log P of compound. The settings on record: octanol/water. The class given is physicochemical.
Data set [9] in a line: Dissociation constant, pKa of compound. The class given is physicochemical.
Data set [10] in a line: Cmax in anesthetized C57BL/6J mouse brain at 5 mg/kg, ip administered as single dose measured upto 240 mins by LC-MS/MS analysis. More on the design: dose 5 mg/kg, route intraperitoneal. In kind it is ADME, organism-based. The method, boiled down:
as §1

The nature of data set [11]: Cmax in anesthetized C57BL/6J mouse plasma at 5 mg/kg, ip administered as single dose measured upto 240 mins by LC-MS/MS analysis. The class given is ADME, organism-based. More on the design: dose 5 mg/kg, route intraperitoneal. An outline of the steps:
as §1

A short description of data set [12]: AUC in anesthetized C57BL/6J mouse brain at 5 mg/kg, ip administered as single dose measured upto 240 mins by LC-MS/MS analysis. The class given is ADME, organism-based. More on the design: time < 4 hr, dose 5 mg/kg, route intraperitoneal. An outline of the steps:
as §1

The nature of data set [13]: Tmax in anesthetized C57BL/6J mouse plasma at 5 mg/kg, ip administered as single dose measured upto 240 mins by LC-MS/MS analysis. In kind it is ADME, organism-based. The method, boiled down:
as §1

A short description of data set [14]: Cmax in anesthetized C57BL/6J mouse plasma at 10 mg/kg, ip administered as single dose measured upto 240 mins by LC-MS/MS analysis. In kind it is ADME, organism-based. Also on record: dose 10 mg/kg, route intraperitoneal. An outline of the steps:
as §1

Data set [15] is described as follows: Tmax in anesthetized C57BL/6J mouse brain at 10 mg/kg, ip administered as single dose measured upto 240 mins by LC-MS/MS analysis. The class given is ADME, organism-based. An outline of the steps: as §1
Data set [16] is described as follows: Half life in anesthetized C57BL/6J mouse plasma at 10 mg/kg, ip administered as single dose measured upto 240 mins by LC-MS/MS analysis. The class given is ADME, organism-based. An outline of the steps:
as §1

A short description of data set [17]: AUC in anesthetized C57BL/6J mouse plasma at 10 mg/kg, ip administered as single dose measured upto 240 mins by LC-MS/MS analysis. In kind it is ADME, organism-based. More on the design: time < 4 hr, dose 10 mg/kg, route intraperitoneal. An outline of the steps:
as §1

A short description of data set [18]: Cmax in anesthetized C57BL/6J mouse brain at 10 mg/kg, ip administered as single dose measured upto 240 mins by LC-MS/MS analysis. The class given is ADME, organism-based. More on the design: dose 10 mg/kg, route intraperitoneal. The settings on record: in vivo, 4 h. An outline of the steps:
as §1

Data set [19] can be described thus: Tmax in anesthetized C57BL/6J mouse plasma at 10 mg/kg, ip administered as single dose measured upto 240 mins by LC-MS/MS analysis. The class given is ADME, organism-based. The method, boiled down:
as §1

Data set [20] can be described thus: Drug metabolism in brain of anesthetized C57BL/6J mouse at 10 mg/kg, ip by LC-MS/MS analysis. In kind it is ADME, organism-based. The settings on record: in vivo. The method, boiled down:
as §2

Data set [21] can be described thus: Drug uptake in plasma of anesthetized C57BL/6J mouse assessed as purity of compound at 10 mg/kg, ip by LC-MS/MS analysis. Particulars: in vivo. The class given is ADME, organism-based. An outline of the steps: as §2
Data set [22] is described as follows: Ratio of drug level in anesthetized C57BL/6J mouse brain to plasma at 10 mg/kg, ip administered as single dose measured upto 240 mins by LC-MS/MS analysis. The class given is ADME, organism-based. Particulars: read-out: BPR. The method, boiled down: as §1
The nature of data set [23]: Half life in anesthetized C57BL/6J mouse brain at 10 mg/kg, ip administered as single dose measured upto 240 mins by LC-MS/MS analysis. In kind it is ADME, organism-based. The method, boiled down:
as §1

The nature of data set [24]: Drug uptake in plasma of anesthetized C57BL/6J mouse at 10 mg/kg, ip by LC-MS/MS analysis. The class given is ADME, organism-based. The settings on record: in vivo. The method, boiled down: as §2

Three molecules from ChEMBL document CHEMBL4414643, “Pharmacokinetics of Phytocannabinoid Acids and Anticonvulsant Effect of Cannabidiolic Acid in a Mouse Model of Dravet Syndrome” (J Nat Prod, 2019) can be followed below.

The term Tmax denotes the time at which the peak concentration occurs. One may read the half-life as how long it takes for the measured level to halve. In general, AUC refers to the area under the concentration-time curve, a measure of exposure. For orientation: logP means the decadic logarithm of the partition coefficient of the neutral form, usually between octanol and water. A higher logP goes with a more lipophilic compound. One may read the pKa as the negative logarithm of the acid dissociation constant.

Consider `C=C(C)[C@@H]1CCC(C)=C[C@H]1c1c(O)cc(CCC)c(C(=O)O)c1O`, for which the Kp at 4 h in data set [1] turned out to be 0.02. Moreover, the results for the Tmax in data set [2] and in data set [13] were 30 min and 15 min, respectively. Besides, the Drug metabolism result in data set [3] and in [5] was “Metabolite_Notdetected” each time. Also, the half-life in data set [4] is 19 min; in [7], 49 min. For the same molecule, the AUC at 4 h is 24.8 µg·h/mL in [6] and 0.55 µg·h/mL in data set [12]. Also, the logP in data set [8] stood at 5.94. The pKa in data set [9] came to 2.91. Further, the Cmax in [10] (C57BL/6J, brain, read-out: Cmax) was found to be 0.8 µg/mL; in data set [11], 21 µg/mL.

Take `CCCc1cc(O)c(C/C=C(\C)CCC=C(C)C)c(O)c1C(=O)O`: the values for the Cmax in data set [14] and in data set [18] were 34.4 µg/mL and 3.8 ng/mg, respectively. Also, the Tmax is 90 min in [15] and 15 min in [19]. In addition, the half-life was 204 min in data set [16] and 29 min in data set [23]. Besides, in data set [17], the AUC at 4 h was 199 µg·h/mL. In data set [8], the logP was determined as 6.46. The molecule further registered a pKa in data set [9] of 2.92. In addition, in data set [20], the Drug metabolism entry is recorded as “Metabolite_Notdetected”. Besides, the figures for the Drug uptake in [21] and in data set [24] were 97% and 0.2%, respectively. Besides, the Kp at 4 h in data set [22] was 0.04.

In the case of `CCCCCc1cc2c(c(O)c1C(=O)O)C=CC(C)(CCC=C(C)C)O2` (stereo not given), the Drug metabolism result in data set [3] and in [5] was “Metabolite_Notdetected” throughout. The AUC at 4 h in data set [6] is 2.88 µg·h/mL. Also, the half-life in data set [7] was 24 min. For the same molecule, in [8], the logP was 6.91. In data set [9], this molecule had a pKa of 2.87. Moreover, the Cmax entry in data set [10] (in vivo, 4 h, BLD = below limit of detection) is “Bld”; in [11] it was 3.3 µg/mL. The Tmax in [13] was 30 min.
